From PubChem
CASP6 VEID inh – human caspase-6 inhibitors, primary screen, biochemical, VEID-R110 fluorescence, single point, set 2; P55212; inhibition, % at 12.5 µM; 350,000 compounds, 0.53% hits; purified caspase-6, Z-VEID-R110 cleavage fluorescence;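 active means mean inhibition across replicates at least about 35%, with every replicate also reaching that limit, limit read from the data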
UHRF1 MBD2 ctr – UHRF1 methylated DNA binding inhibitors, primary screen, counter-screen for MBD2 inhibitor project, biochemical, TR-FRET, human UHRF1, single concentration. UHRF1 binding to methylated oligo. E3 ubiquitin-protein ligase UHRF1 (Homo sapiens), Q96T88. inhibition, % at 4.4 µM. 370,000 compounds, 0.75% hits. AID 687016, 2013; in the data active means inhibition above about 21%;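 further: UHRF1 SRA domain binding a hemimethylated CpG hairpin DNA probe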
NSD2 inh – NSD2 histone methyltransferase inhibitors, primary screen, biochemical, AlphaScreen, single concentration, set 2. inhibition, % at 12.5 µM. 310,000 compounds, 0.54% hits. NSD2 peptide methylation, 120 min. Histone-lysine N-methyltransferase NSD2 (Homo sapiens), O96028; in the data active means inhibition above about 50%
TDP2 absorb – human TDP2 enzyme inhibitors, primary screen, biochemical, epi absorbance, recombinant enzyme; 370,000 compounds, 0.34% hits; T5PNP hydrolysis, p-nitrophenol absorbance 415 nm; inhibition, % at 12.8 µM;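 active means inhibition above the mean of all tested compounds plus 3 SD, set per campaign, cut at about 25% in these data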
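Assay system: recombinant human TDP2 / Reagent: T5PNP substrate at 5 mM, a TopII-DNA adduct mimic / Measured by: epi absorbance from released p-nitrophenol / Evaluation: % inhibition relative to enzyme-containing and enzyme-free wells / Control set: enzyme-free and DMSO wells / Replicates: each compound tested once, singlicate / Schedule: enzyme reaction with compound for 2 h at 37 °C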
LEDGF integ inh – blockers of LEDGF/p75-dependent integrase strand transfer – biochemical, TR-FRET, high throughput, primary screen | HIV-1 integrase (with human LEDGF/p75) | TR-FRET IN-LEDGF/p75 DNA integration, Eu/Cy5 | inhibition, % at 3.7 µM | 370,000 compounds, 0.64% hits | AID 743269, 2014;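 active means inhibition above the screen-wide mean plus 3 SD, cut at about 13% in these data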;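 further: signal is the Cy5 over europium emission ratio at 671 and 618 nm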
MBD2 inh – inhibitors of MBD2 binding to methylated DNA, primary screen, biochemical, TR-FRET, DNA-binding domain, human; 370,000 compounds, 0.31% hits; AID 686964, 2013; Methyl-CpG-binding domain protein 2 (Homo sapiens), Q9UBB5; MBD2 binding to methylated oligonucleotide; inhibition, % at 4.4 µM; in the data active means inhibition above about 13%
Target sequence (Q9UBB5 whole entry, looked up, the tested form may be a part): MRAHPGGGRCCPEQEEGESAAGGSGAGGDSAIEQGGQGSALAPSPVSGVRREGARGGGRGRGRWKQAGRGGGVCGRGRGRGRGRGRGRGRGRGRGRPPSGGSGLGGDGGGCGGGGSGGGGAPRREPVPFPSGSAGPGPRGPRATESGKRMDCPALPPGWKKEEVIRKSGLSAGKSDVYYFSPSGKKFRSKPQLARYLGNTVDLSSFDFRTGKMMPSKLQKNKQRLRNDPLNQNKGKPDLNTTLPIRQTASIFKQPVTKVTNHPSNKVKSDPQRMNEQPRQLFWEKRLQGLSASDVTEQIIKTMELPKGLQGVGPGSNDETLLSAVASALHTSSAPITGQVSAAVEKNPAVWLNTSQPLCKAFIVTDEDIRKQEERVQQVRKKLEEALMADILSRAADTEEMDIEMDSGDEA
IN multimer act – HIV-1 IN multimer formation enhancers, counter-screen for LEDGF/p75 integration inhibitor project, biochemical, TR-FRET; shares compounds with LEDGF integ inh; TR-FRET HIV-1 integrase multimerization; activation, % at 7.7 µM; 2,000 compounds, 17% hits; in the data active means activation above about 8.9%
TRFRET interf – TR-FRET optical interference artefacts, confirmation, artefact control for LEDGF/p75-dependent integration inhibitor project, biochemical, HIV-1 IN multimerization; shares compounds with LEDGF integ inh; inhibition, % at 7.7 µM; TR-FRET optical interference counterscreen; 2,000 tested, under 10 active;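 active means inhibition above the mean over all tested compounds plus 3 SD, which no compound reached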
LEDGF integ conf – inhibitors of HIV-1 IN-LEDGF/p75 DNA integration, confirmation, biochemical, TR-FRET; shares compounds with LEDGF integ inh; AID 1053136, 2014; TR-FRET LEDGF/p75-dependent HIV-1 integration; 2,000 compounds, 36% hits; inhibition, % at 3.7 µM; in the data active means inhibition above about 14%
A number is an active result; 0 = inactive; - = no result shown. Sampled rows, rich in hits. Any-hit rate of the full collection: about 1.8%.

SMILES	CASP6 VEID inh	UHRF1 MBD2 ctr	NSD2 inh	TDP2 absorb	LEDGF integ inh	MBD2 inh	IN multimer act	TRFRET interf	LEDGF integ conf
CNC(=O)c1ccc(CN(C)CC(=O)Nc2ccccc2C(=O)NC2CC2)cc1	0	0	0	0	74.9	0	0	0	0
COCCn1nnnc1C(c1ccccc1OC)N1CCc2ccccc2C1 (stereo not drawn)	-	0	0	0	33	0	0	0	0
CN1[C@@H]2c3ccc(-c4ccccc4)c(=O)n3C[C@H]1[C@H](CO)[C@H]2C(=O)NCC1CCCCC1	0	-	-	-	-	-	-	-	-
CN1C(=O)c2cc(NC(=O)C3CCC3)ccc2OC[C@H]2O[C@H](CC(=O)NCCc3ccncc3)CC[C@@H]21	0	-	-	-	-	-	-	-	-
CN(C)C1CN(Cc2cn(Cc3cccc(Cl)c3)nn2)S(=O)(=O)C1 (stereo not drawn)	0	0	-	0	0	0	-	-	-
Cc1ccc(NC(=O)CN2C(=O)N/C(=C/c3ccco3)C2=O)cc1	-	34	0	0	21	0	14	0	26
O=C(O)c1c2c(nc3ccc(F)cc13)CCC2	0	-	0	-	-	-	-	-	-
COc1ccc(/C=C2\CCc3c2nc2ccccc2c3C(=O)O)cc1OC	0	0	0	0	15	0	0	0	22
O=C(Nc1ncc2c(n1)CC(c1ccccc1)CC2=O)c1ccco1 (stereo not drawn)	0	0	0	0	0	0	-	-	-
CCN(CC)C(=O)[C@H]1C[C@H](CC(=O)NCCc2ccccn2)C(=O)N2CCc3c([nH]c4cc(-c5ccco5)ccc34)[C@]12C	0	0	-	0	65	0	0	0	0
OC(C#CCN1CCCCCC1)(c1ccccc1)c1cccnc1 (stereo not drawn)	0	0	0	0	0	0	-	-	-
COc1ccc(S(=O)(=O)Nc2cccc3c2O[C@H](CN(C)Cc2ccc(Oc4ccccc4)cc2)[C@H](C)CN([C@@H](C)CO)C3=O)cc1	0	-	-	-	-	-	-	-	-
O=C(Cc1ccncc1)N1CC(=O)N2[C@H](C1)[C@H](c1ccc(C3=CCCC3)cc1)[C@@H]2CO	0	-	-	-	-	-	-	-	-
CCN1C[C@@H]2[C@@H]3C(=O)N(C)C(=O)[C@@H]3[C@](CC)(C(=O)OC)N2C1=NCc1ccccc1	0	21	-	0	65	0	0	0	0
O=C(C[C@H]1CC[C@@H]2[C@H](COC[C@H](O)CN2Cc2cc(F)ccc2F)O1)N[C@@H]1CCN(Cc2ccccc2)C1	0	-	-	-	-	-	-	-	-
O=C1c2ccccc2C(=O)c2c1cccc2N1CCCC1	0	0	0	0	30	0	0	0	0
COc1ccccc1COC(=O)N/C=C/c1ccco1	-	0	0	0	13.8	0	0	0	17.1
Cc1cnc(C)c(N(C)NC(=S)Nc2ccccc2)n1	0	0	0	0	16	0	0	0	0
CS(=O)(=O)N1CCN(c2ccccc2NC(=O)c2cccc3ccccc23)CC1	-	0	0	0	0	0	-	-	-
O=C1O[C@@H](c2ccc(O)cc2)Cc2cccc(O)c21	0	0	-	0	0	0	-	-	-
